Consider 25 molecules from ChEMBL document CHEMBL3856208, “Lupane and 18α-oleanane derivatives substituted in the position 2, their cytotoxicity and influence on cancer cells” (Eur J Med Chem, 2016).

Data set [1] in a line: Cytotoxicity against human CCRF-CEM cells after 72 hrs by MTS assay. The format is functional, cell-based. In short, it runs like this: (§1)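 Cells seeded at 25000–35000 cells/mL, compounds from DMSO dosed at time zero as four-fold dilutions. Exposure 72 h at 37 °C, 5% CO2, with MTS added for 1–4 h and OD read at 490 nm. Survival expressed as % of mean control OD, with IC50 from dose-response curves. Run as technical duplicates in at least three biological replicates.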
(In general: Tetrazolium dyes change colour on reduction, which living cells bring about.)

A short description of data set [2]: Cytotoxicity against human CEM/DNR cells after 72 hrs by MTS assay. The format is functional, cell-based. In short, it runs like this: as §1
The nature of data set [3]: Cytotoxicity against human A549 cells after 72 hrs by MTS assay. Particulars: A549, 72 h. It counts as functional, cell-based. The procedure, abridged: as §1
Data set [4] can be described thus: Cytotoxicity against human K562-TAX cells after 72 hrs by MTS assay. The format is functional, cell-based. The procedure, abridged:
as §1

Data set [5] can be described thus: Cytotoxicity against human K562 cells after 72 hrs by MTS assay. It counts as functional, cell-based. Conditions: K562, 72 h. The procedure, abridged:
as §1

A short description of data set [6]: Cytotoxicity against human BJ cells after 72 hrs by MTS assay. The format is toxicity, cell-based. The procedure, abridged:
as §1

The nature of data set [7]: Cytotoxicity against human U2OS cells after 72 hrs by MTS assay. The format is functional, cell-based. In short, it runs like this: as §1
Data set [8] in a line: Therapeutic index, ratio of IC50 for human BJ cells to IC50 for human CCRF-CEM cells. It counts as cell-based. Conditions: BJ cells versus CCRF-CEM cells, read-out: Ratio IC50.
A short description of data set [9]: Cytotoxicity against human HCT116 cells after 72 hrs by MTS assay. The format is functional, cell-based. Conditions: HCT-116, 72 h. The procedure, abridged:
as §1

Data set [10] is described as follows: Therapeutic index, ratio of IC50 for human MRC5 cells to IC50 for human CCRF-CEM cells. Particulars: MRC5 cells versus CCRF-CEM cells, read-out: Ratio IC50. The format is cell-based.
Data set [11] is described as follows: Cytotoxicity against p53 deficient human HCT116 cells after 72 hrs by MTS assay. It counts as functional, cell-based. Conditions: HCT-116, 72 h. In short, it runs like this: as §1
A short description of data set [12]: Cytotoxicity against human MRC5 cells after 72 hrs by MTS assay. It counts as toxicity, cell-based. In short, it runs like this: as §1

`CC(C)[C@@H]1CC[C@]2(C(=O)O)CC[C@]3(C)[C@H](CC[C@@H]4[C@@]5(C)CC(Br)C(=O)C(C)(C)[C@@H]5CC[C@]43C)[C@@H]12` (stereo partly drawn): the IC50 in data set [1] came out at 2 µM.

Consider `COC(=O)[C@]12CC[C@@H](C(C)C)[C@@H]1[C@H]1CC[C@@H]3[C@@]4(C)CC(S)C(=O)C(C)(C)[C@@H]4CC[C@@]3(C)[C@]1(C)CC2` (stereo partly drawn), for which the concentration for half-maximal inhibition (IC50) was over 50 µM in [2]; over 50 µM in data set [3]; over 50 µM in data set [4]; over 50 µM in [5]; 40 to 45.3 µM in [1]; over 50 µM in data set [7]. Besides, the half-maximal inhibitory concentration (IC50) in data set [9] and in data set [11] was over 50 µM each time. In addition, the concentration for half-maximal inhibition (IC50) at 72 h in [6] and in data set [12] was over 50 µM in each case. Further, the selectivity ratio in data set [8] and in [10] was over 1.1 throughout.

In [1], `CC1(C)CC[C@]23CC[C@]4(C)[C@H](CC[C@@H]5[C@@]6(C)CC(N=[N+]=[N-])C(=O)C(C)(C)[C@@H]6CC[C@]54C)[C@H]2[C@H]1OC3` (stereo partly drawn) yielded an IC50 of over 50 µM.

In data set [1], `CC(=O)N[C@H]1C[C@]2(C)[C@H]3CC[C@@H]4[C@H]5[C@H]6OC[C@@]5(CCC6(C)C)CC[C@@]4(C)[C@]3(C)CC[C@H]2C(C)(C)[C@H]1OC(C)=O` came in with a concentration for half-maximal inhibition (IC50) of over 50 µM.

Turning to `CC1(C)CC[C@]23CC[C@]4(C)[C@H](CC[C@@H]5[C@@]6(C)CC([N+](=O)[O-])([N+](=O)[O-])C(=O)C(C)(C)[C@@H]6CC[C@]54C)[C@H]2[C@H]1OC3`, the half-maximal inhibitory concentration (IC50) in data set [1] is over 50 µM.

In turn, `COC(=O)CCC(=O)N[C@@H]1C[C@]2(C)[C@H]3CC[C@@H]4[C@H]5[C@H]6OC[C@@]5(CCC6(C)C)CC[C@@]4(C)[C@]3(C)CC[C@H]2C(C)(C)[C@H]1O` came in with an IC50 in [1] of over 50 µM.

Take `CC1(C)CC[C@]23CC[C@]4(C)[C@H](CC[C@@H]5[C@@]6(C)CC(Br)C(=O)C(C)(C)[C@@H]6CC[C@]54C)[C@H]2[C@H]1OC3` (stereo partly drawn): the IC50 in data set [1] is over 50 µM.

Consider `CC1(C)CC[C@]23CC[C@]4(C)[C@H](CC[C@@H]5[C@@]6(C)C[C@H](NC(=O)CCC(=O)O)[C@H](O)C(C)(C)[C@@H]6CC[C@]54C)[C@H]2[C@H]1OC3`, for which, in data set [1], the concentration for half-maximal inhibition (IC50) was over 50 µM.

For `CC(=O)NC1C[C@]2(C)[C@H]3CC[C@@H]4[C@H]5[C@H]6OC[C@@]5(CCC6(C)C)CC[C@@]4(C)[C@]3(C)CC[C@H]2C(C)(C)C1=O` (stereo partly drawn), the IC50 was over 50 µM in data set [2]; over 50 µM in data set [3]; over 50 µM in [4]; 32.4 µM in [5]; 32 to 32.2 µM in [1]; over 50 µM in data set [7]. For the same molecule, the IC50 in data set [9] came out at 42.9 µM; in [11], 38.7 µM. The figures for the concentration for half-maximal inhibition (IC50) at 72 h in data set [6] and in data set [12] were over 50 µM and 21.6 µM, respectively. Further, the selectivity ratio in data set [8] and in data set [10] was over 1.1 in each case.

With `CC(C)[C@@H]1CC[C@]2(C(=O)O)CC[C@]3(C)[C@H](CC[C@@H]4[C@@]5(C)CCC(=O)C(C)(C)[C@@H]5CC[C@]43C)[C@@H]12` [DIHYDROBETULONIC ACID], in data set [1], 4 µM corresponded to half-maximal inhibition (IC50).

Consider `C=C(C)[C@@H]1CC[C@]2(C(=O)O)CC[C@]3(C)[C@H](CC[C@@H]4[C@@]5(C)CCC(=O)C(C)(C)[C@@H]5CC[C@]43C)[C@@H]12` [BETUNOLIC ACID], for which the IC50 in data set [1] came to 14 µM.

`CC1(C)CC[C@]23CC[C@]4(C)[C@H](CC[C@@H]5[C@@]6(C)CC7=C(OCCS7)C(C)(C)[C@@H]6CC[C@]54C)[C@H]2[C@H]1OC3`: the half-maximal inhibitory concentration (IC50) in data set [1] is over 50 µM.

Take `CC1(C)CC[C@]23CC[C@]4(C)[C@H](CC[C@@H]5[C@@]6(C)CC[C@H](O)C(C)(C)[C@@H]6CC[C@]54C)[C@H]2[C@H]1OC3` [ALLOBETULIN]: the IC50 in data set [1] was over 50 µM.

Take `CC(C)[C@@H]1CC[C@]2(C(=O)O)CC[C@]3(C)[C@H](CC[C@@H]4[C@@]5(C)CC([N+](=O)[O-])=C(O)C(C)(C)[C@@H]5CC[C@]43C)[C@@H]12`: the half-inhibitory concentration (IC50) was 36.1 µM in data set [2]; 31.3 µM in [3]; 20.6 µM in [4]; 10.1 µM in data set [5]; 31.8 to 32 µM in data set [1]; over 50 µM in data set [7]. Also, the half-maximal inhibitory concentration (IC50) in data set [9] and in data set [11] was over 50 µM each time. Moreover, the concentration for half-maximal inhibition (IC50) at 72 h in data set [6] and in data set [12] was over 50 µM each time. The selectivity ratio in data set [8] and in [10] was over 1.6 each time.

`CC1(C)CC[C@]23CC[C@]4(C)[C@H](CC[C@@H]5[C@@]6(C)CCC(=O)C(C)(C)[C@@H]6CC[C@]54C)[C@H]2[C@H]1OC3` displayed an IC50 in [1] of over 50 µM.

Molecule `CC1(C)CC[C@]23CC[C@]4(C)[C@H](CC[C@@H]5[C@@]6(C)C=C(N)C(=O)C(C)(C)[C@@H]6CC[C@]54C)[C@H]2[C@H]1OC3` yielded an IC50 in data set [1] of over 50 µM.

As to `CC(C)[C@@H]1CC[C@]2(C(=O)O)CC[C@]3(C)[C@H](CC[C@@H]4[C@@]5(C)C=C(O)C(=O)C(C)(C)[C@@H]5CC[C@]43C)[C@@H]12`, in data set [1], 6 µM corresponded to half-maximal inhibition (IC50).

Turning to `C=C(C)[C@@H]1CC[C@]2(CO)CC[C@]3(C)[C@H](CC[C@@H]4[C@@]5(C)CC[C@H](O)C(C)(C)[C@@H]5CC[C@]43C)[C@@H]12` [BETULIN], the IC50 in data set [1] is over 50 µM.

Take `CC1(C)CC[C@]23CC[C@]4(C)[C@H](CC[C@@H]5[C@@]6(C)CC([N+](=O)[O-])=C(O)C(C)(C)[C@@H]6CC[C@]54C)[C@H]2[C@H]1OC3`: in data set [1], the IC50 is over 50 µM.

In data set [1], `CC1(C)CC[C@]23CC[C@]4(C)[C@H](CC[C@@H]5[C@@]6(C)C[C@@H](NC(=O)CCC(=O)O)[C@H](O)C(C)(C)[C@@H]6CC[C@]54C)[C@H]2[C@H]1OC3` registered a 50% inhibitory concentration (IC50) of over 50 µM.

As for `CC1(C)CC[C@]23CC[C@]4(C)[C@H](CC[C@@H]5[C@@]6(C)C=C(NC7=C[C@]8(C)[C@H]9CC[C@@H]%10[C@@H]%11[C@H]%12OC[C@@]%11(CCC%12(C)C)CC[C@@]%10(C)[C@]9(C)CC[C@H]8C(C)(C)C7=O)C(=O)C(C)(C)[C@@H]6CC[C@]54C)[C@H]2[C@H]1OC3`, the IC50 in [1] was over 50 µM.

`CC1(C)CC[C@]23CC[C@]4(C)[C@H](CC[C@@H]5[C@@]6(C)C[C@@H](N=[N+]=[N-])[C@H](O)C(C)(C)[C@@H]6CC[C@]54C)[C@H]2[C@H]1OC3` came in with an IC50 in data set [1] of over 50 µM.

Take `COC(=O)CCC(=O)N[C@H]1C[C@]2(C)[C@H]3CC[C@@H]4[C@H]5[C@H]6OC[C@@]5(CCC6(C)C)CC[C@@]4(C)[C@]3(C)CC[C@H]2C(C)(C)[C@H]1O`: the IC50 in [1] was over 50 µM.

As for `CC(=O)N[C@@H]1C[C@]2(C)[C@H]3CC[C@@H]4[C@H]5[C@H]6OC[C@@]5(CCC6(C)C)CC[C@@]4(C)[C@]3(C)CC[C@H]2C(C)(C)[C@H]1OC(C)=O`, the IC50 in data set [1] was over 50 µM.

On to `CC1(C)CC[C@]23CC[C@]4(C)[C@H](CC[C@@H]5[C@@]6(C)C[C@H](N=[N+]=[N-])[C@H](O)C(C)(C)[C@@H]6CC[C@]54C)[C@H]2[C@H]1OC3`, for which the IC50 in data set [1] is over 50 µM.

By IC50 is commonly meant the concentration at which inhibition is half-maximal. Read a low IC50 as greater potency.
